Measured values as given in publication PMC5152578 (Molecular oncology, 2016).

Experiments:
[1] = tested on: lung tissues of MDA-MB-231 xenograft SCID mice; assay: Immunohistochemistry of lung tissues; format: in vivo, mouse; conditions: lung tissue
Outline: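 Lungs from the metastasis model were fixed in 10% buffered formalin, paraffin-embedded and cut at 4 μm. Sections stained with H&E and immunostained with rabbit antibodies to VEGF, Ki-67, COX-2 and caspase 3. Staining levels quantified by image analysis and compared with sham and tumor control groups.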

[2] = tested on: MDA-MB-231 cells; assay: Boyden chamber; format: cell-based, human; conditions: 24 h, Matrigel
Outline: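 Filters (8 μm) pre-coated with Matrigel (30 μg per filter) and held 2 h at 37 °C. MDA-MB-231 cells were seeded in the upper chamber at 5 × 10^4 per insert in DMEM with 0.1% FBS. The lower well held 10% FBS chemoattractant plus 0.5% DMSO vehicle or test compounds, two concentrations each. Incubation 24 h, 37 °C, 5% CO2. Cells on the upper surface were scraped off; invaded cells fixed, DAPI-stained (1 μg/mL) and counted in three 20× fields. Three independent experiments, mean ± SEM, one-way ANOVA.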

[3] = tested on: MDA-MB-231 cells; assay: Western blot analysis of protein markers; format: cell-based, human; conditions: for PARP (full-length and cleaved) expression: 48-h treatment
Outline: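 Total cellular protein from treated MDA-MB-231 cells, quantified by Bradford assay. Resolved on 4%–20% gradient SDS-PAGE and immunoblotted for PARP (full-length and cleaved), PN-1, Slug, vimentin, VEGF, E-cadherin, Snail, ZO-1 and ZEB-1, with actin as loading control. HRP secondary antibodies and enhanced chemiluminescence on film. Bands quantified by densitometry and normalised to actin.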

[4] = tested on: MDA-MB-231 tumor cells in SCID mice; assay: Lung metastatic animal model of TNBC; format: in vivo, mouse; conditions: post-treatment, 5 mg/kg i.p. every three days (21 doses), day 71
Outline: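 Seventy female SCID mice, 5 weeks old, randomised into 7 groups. MDA-MB-231 cells (1 × 10^6) injected i.v. on day 0. One group received 10 mg/kg every two days for three doses before cell injection. Tumor and sham controls received 5% DMSO. Mice killed on day 71; lung colonies counted, body weight and organ index recorded; one-way ANOVA.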

[5] = tested on: MDA-MB-231 cells; assay: Boyden chamber migration assay; format: cell-based, human; conditions: 24 h, vs vehicle; for reduction of cell migration, low concentration: DET 2.5 μM, DETD-35 1.25 μM, PTX 2.5 μM
Outline: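 Boyden inserts, 6.5 mm diameter, no coating. 5 × 10^4 MDA-MB-231 cells per insert in DMEM with 0.1% FBS. The lower well held 10% FBS chemoattractant with 0.5% DMSO vehicle or test compounds at two concentrations. Incubation 24 h, 37 °C, 5% CO2. Non-migrated cells removed by swab; migrated cells fixed, DAPI-stained (1 μg/mL) and counted in three fields at 20× by fluorescence microscopy. Three independent experiments, mean ± SEM, one-way ANOVA.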

[6] = tested on: MDA-MB-231 cells; assay: Compound-drug combination assay; format: cell-based, human; conditions: MTT, 24 h
Outline: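 MDA-MB-231 cells seeded at 1.5 × 10^3–5 × 10^3 per well in 96-well plates. Treated 24 h with each agent alone to derive IC40 by MTT. Then treated with the test compound (0–4 μM) combined with paclitaxel (0–100 nM) and read by MTT. Interaction assessed by classic isobologram and the Chou-Talalay method. Combination index plotted against fraction affected: CI <1 synergy, =1 additive, >1 antagonism.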

[7] = tested on: MDA-MB-231 cells; assay: Cell cycle analysis by flow cytometry; format: cell-based, human; conditions: for apoptotic sub-G1 DNA content / G0/G1 phase DNA content: 48 h at IC50 (DET 14 μM, DETD-35 3.8 μM, PTX 60 μM); for apoptotic sub-G1 DNA content: vehicle 1.3%; for G0/G1 phase DNA content: vehicle 51.5%; for cell-cycle arrest: treatment at IC50, time course
Outline: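 MDA-MB-231 cells, 5 × 10^4 per well in 6-well plates, held 24 h in DMEM with 0.5% FBS. Medium then switched to 10% FBS with test compounds for 48 h, or for indicated times. Adherent and floating cells pooled, PBS-washed and fixed in ice-cold 70% ethanol overnight at 4 °C. Stained with 20 μg/mL RNase, Triton X-100 and 20 μg/mL propidium iodide for 30 min, dark, room temperature. Phase fractions (sub-G1, G0/G1, S, G2/M) taken from flow cytometric DNA histograms; three independent experiments.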

[8] = tested on: MDA-MB-231 (ER−, PR−, HER2−) cells; assay: MTT cell viability assay, MDA-MB-231 cells; format: cell-based, human; conditions: read-out: 50% inhibitory concentration (IC50), MDA-MB-231, Table 3, 24 h, breast
Outline: (§1)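 Normal or cancer cells seeded at 2 × 10^3–1 × 10^4 per well in 96-well plates and allowed to settle overnight. Exposed to test compounds for 24 h, with paclitaxel run in parallel as reference. Growth read by MTT, OD570. Viability (%) = treated OD570 / vehicle OD570 × 100, with 0.5% DMSO vehicle set as 100%. IC50 derived from viability data.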

[9] = tested on: neuroepithelioma line SK-N-MC; assay: MTT cell viability assay, SK-N-MC cells; format: cell-based; conditions: read-out: 50% inhibitory concentration (IC50), SK-N-MC, 24 h
Outline: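 Cells (2 × 10^3–1 × 10^4 per well) seeded overnight in 96-well plates, then exposed to test compound for 24 h. Growth read by MTT colorimetric assay at OD570. Viability expressed as treated OD570 over vehicle (0.5% DMSO) OD570 × 100, with vehicle set to 100% viable. IC50 taken as the concentration giving 50% inhibition of viability.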

[10] = tested on: colon cancer cell line HCT-116; assay: MTT cell viability assay, HCT-116 cells; format: cell-based; conditions: read-out: 50% inhibitory concentration (IC50), HCT-116, 24 h
Outline: as §1

[11] = tested on: TS/A (ER+, HER2−) murine mammary cancer cell line; assay: MTT cell viability assay, TS/A cells; format: cell-based; conditions: read-out: 50% inhibitory concentration (IC50), TS/A (mouse), Table 3, 24 h, breast
Outline: as §1

[12] = tested on: stomach cancer cell line KATO III; assay: MTT cell viability assay, KATO III cells; format: cell-based; conditions: read-out: 50% inhibitory concentration (IC50), KATO III, 24 h
Outline: as §1

[13] = tested on: kidney cancer cell line A498; assay: MTT cell viability assay, A498 cells; format: cell-based; conditions: read-out: 50% inhibitory concentration (IC50), A498, 24 h
Outline: as §1

[14] = tested on: PC3 cells (prostate); assay: MTT cell viability assay, PC3 cells; format: cell-based; conditions: read-out: 50% inhibitory concentration (IC50), PC3, 24 h
Outline: as §1

[15] = tested on: uterus cancer cell line NES-SA; assay: MTT cell viability assay, NES-SA cells; format: cell-based; conditions: read-out: 50% inhibitory concentration (IC50), NES-SA, 24 h
Outline: as §1

[16] = tested on: lung cancer cell line PC6; assay: MTT cell viability assay, PC6 cells; format: cell-based; conditions: read-out: 50% inhibitory concentration (IC50), PC6, 24 h
Outline: as §1

[17] = tested on: brain cancer cell line U-87MG; assay: MTT cell viability assay, U-87MG cells; format: cell-based; conditions: read-out: 50% inhibitory concentration (IC50), U-87MG, 24 h
Outline: as §1

[18] = tested on: lymphoma line U937; assay: MTT cell viability assay, U937 cells; format: cell-based; conditions: read-out: 50% inhibitory concentration (IC50), U937, 24 h
Outline: as §1

[19] = tested on: B16–F10 cells (skin); assay: MTT cell viability assay, B16–F10 cells; format: cell-based; conditions: read-out: 50% inhibitory concentration (IC50), B16–F10 (mouse), 24 h
Outline: as §1

[20] = DET 4 μM, DETD-35 2.5 μM, PTX 4 μM

Row | Molecule | expressions of VEGF and protease nexin-1 (PN-1) [3] | vimentin expression [3] | PARP (full-length and cleaved) expression [3] | reduction of cell migration, low concentration [5] [%] | apoptotic sub-G1 DNA content [7] [%] | G0/G1 phase DNA content [7] [%] | cell-cycle arrest [7] | IC50 [8] [nM] | IC50 [9] [nM] | IC50 [10] [nM] | IC50 [11] [nM] | IC50 [12] [nM] | IC50 [13] [nM] | IC50 [14] [nM] | IC50 [15] [nM] | IC50 [16] [nM] | IC50 [17] [nM] | IC50 [18] [nM] | IC50 [19] [nM] | further results
1 | CC(=O)O[C@H]1C(=O)[C@@]2(C)[C@H]([C@H](OC(=O)c3ccccc3)[C@]3(O)C[C@H](OC(=O)[C@H](O)[C@@H](NC(=O)c4ccccc4)c4ccccc4)C(C)=C1C3(C)C)[C@]1(OC(C)=O)CO[C@@H]1C[C@@H]2O [PTX, paclitaxel] | downregulated | time-dependently downregulated | reduced the expression of full-length PARP | 87 | 66.8 | 11.2 | typical time-dependent G2/M arrest | – | – | – | – | – | – | – | – | – | – | – | – | expression of apoptotic marker caspase 3 [1]: increased expression; inhibition of cell invasion, low concentration ([2]; DET 2.5 μM, DETD-35 1.25 μM, PTX 2.5 μM): 85%; inhibition of cell invasion, high concentration [2, 20]: 90%; reduction of lung tumor foci [4]: 62%; reduction of cell migration, high concentration [5, 20]: 88%; IC40 on MDA-MB-231 cells [6]: 23.8 nM
2 | C=C(C)C(=O)O[C@H]1CC2=C[C@@H](C/C(C)=C/[C@H]3OC(=O)C(=C)[C@H]13)OC2=O [compound 1, deoxyelephantopin, reference compound] | downregulated | did not regulate | induced significant cleavage in PARP | 16 | 19.3 | 36.2 | did not show any cell-cycle arrest at specific stages | 14000 | 510 | 280 | 2600 | 1470 | 2820 | 12800 | 900 | 400 | 1000 | 480 | 6000 | ZEB-1 expression level ([3]; at 48 h): 49%
3 | Cinnamate [compound 28] | – | – | – | – | – | – | – | 4000 | 320 | 110 | 1800 | 420 | 1110 | 4500 | 420 | 170 | 350 | 180 | 3900 | –
